In article PMC8905034 (Acta Pharmacologica Sinica, 2022):

Tests used:
[1] = molecular target: T1, BRD4(1) (Homo sapiens, UniProt O60885); assay: Thermal shift assay; type: binding
[2] = molecular target: T1, BRD4(1); assay: Alphascreen assay against BRD4; type: biochemical
[3] = system: CDK6; assay: qRT-PCR of CDK6 mRNA in MV4-11; type: cell-based, human; settings: MV4-11, 48 h, 1 μM, 5 μM and 10 μM vs control
Method in brief: (§1)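 Log-phase cells seeded at 5000 per well, grown 12 h, then given a range of test compound concentrations for 48 h, in triplicate wells. RNA extracted with TRIzol; reverse transcription with iScript (25 °C 5 min, 42 °C 30 min, 85 °C 5 min). EvaGreen qPCR used gene-specific primers. Expression by 2−ΔΔCt, normalised to GAPDH; one-way ANOVA with Tukey's test.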

[4] = system: MV4-11 cells; assay: Apoptosis analysis by flow cytometry; type: cell-based, human; settings: MV4-11, 1 μM, 5 μM and 10 μM vs control
Method in brief: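 Harvested cells washed in cold PBS and resuspended at 10^6/mL in 1× Annexin binding buffer. Stained with Alexa Fluor 488 Annexin V plus propidium iodide (100 μg/mL working solution) for 15 min at room temperature in the dark, then analysed by flow cytometry. Groups compared by one-way ANOVA with Tukey's test.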

[5] = system: MV4-11 cells; assay: Cell cycle analysis by flow cytometry; type: cell-based, human; settings: MV4-11, 48 h
Method in brief: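 Cells seeded at 5 × 10^3 per well, grown 12 h, then exposed to graded test compound concentrations or DMSO for 48 h at 37 °C. Fixed overnight in 70% ethanol at 4 °C. RNase A (about 50 μg/mL final) at 37 °C for 30 min, then PI (about 65 μg/mL final) on ice in the dark for 30 min. Flow cytometry within 1 h; one-way ANOVA with Tukey's test.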

[6] = system: c-Myc; assay: qRT-PCR of c-Myc mRNA in MV4-11; type: cell-based, human; settings: MV4-11, 48 h, 1 μM, 5 μM and 10 μM vs control
Method in brief: as §1

[7] = system: c-Myc; assay: Western blotting of c-Myc in MV4-11; type: cell-based, human; settings: MV4-11, 48 h, Western blot
Method in brief: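 MV4-11 cells treated 48 h with several compound concentrations, then lysed 30 min on ice in RIPA with PMSF and cleared at 12,000 r/min, 4 °C. Protein quantified by BCA, run on 8% SDS-PAGE, blotted to PVDF and blocked in 5% milk/TBST. Probed with anti-c-Myc (1:1000, 4 °C overnight) and HRP anti-rabbit (1:50000, 1 h), then ECL. Densitometry relative to GAPDH; ANOVA/Tukey.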

## CCc1noc2cc(OC)c(NS(=O)(=O)CC)cc12 [Compound 11a, N-(3-Ethyl-6-methoxybenzo[d]isoxazol-5-yl)ethanesulfonamide]
[1]
  binding activity to BRD4 (TSA), in words: moderate binding activity

## CCc1noc2cc(OC)c(NS(=O)(=O)c3ccccc3)cc12 [Compound 11d, N-(3-Ethyl-6-methoxybenzo[d]isoxazol-5-yl)benzenesulfonamide]
[1]
  binding activity to BRD4 (TSA), in words: moderate activity

## CCc1noc2cc(OC)c(NS(=O)(=O)c3ccccc3OC)cc12 [Compound 11h, N-(3-Ethyl-6-methoxybenzo[d]isoxazol-5-yl)-2-methoxybenzenesulfonamide]
[2]
  IC50: 94 nM

## CCc1noc2cc(OC)c(NS(=O)(=O)c3ccc(OC)cc3)cc12 [Compound 11r, N-(3-Ethyl-6-methoxybenzo[d]isoxazol-5-yl)-4-methoxybenzenesulfonamide]
[3]
  mRNA expression of CDK6: decreased significantly
[4]
  apoptosis rate, in words: significantly increased
[5]
  cell cycle arrest, in words: induce cell cycle arrest in G0/G1 phase in a dose-dependent manner
[6]
  mRNA expression of c-Myc: decreased significantly
[7]
  c-Myc expression at the protein level: remarkable dose-dependent decrease

## CCc1noc2cc(OC)c(NS(=O)(=O)c3cccs3)cc12 [Compound 11y, N-(3-Ethyl-6-methoxybenzo[d]isoxazol-5-yl)thiophene-2-sulfonamide]
[1]
  binding activity to BRD4 (TSA), in words: good binding activities

## CCc1noc2cc(OC)c(NS(=O)(=O)c3cccnc3)cc12 [Compound 11z, N-(3-Ethyl-6-methoxybenzo[d]isoxazol-5-yl)pyridine-3-sulfonamide]
[1]
  binding activity to BRD4 (TSA), in words: good binding activities
